Experimental data as given in ChEMBL document CHEMBL5356993, “Novel pyrazolo[3,4-d]pyrimidine derivatives: design, synthesis, anticancer evaluation, VEGFR-2 inhibition, and antiangiogenic activity” (RSC Med Chem, 2023).

How the values were obtained:
Format in all cases: functional
Conditions in all cases: read-out: GI
[1] = test system: U-251; assay: Antiproliferative activity against human U-251 cells assessed as cell growth inhibition at 10 uM incubated for 48 hrs by SRB assay relative to control
Procedure, shortened: (§1)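 Cells pre-incubated 24 h at 37°C, 5% CO2, then exposed to compound (DMSO stock diluted in medium with 50 µg/mL gentamicin) for 48 h. Adherent cells fixed with cold TCA (final 10%, 60 min, 4°C); suspension cells fixed with 16% TCA final. Stained with 0.4% SRB in 1% acetic acid for 10 min, dye solubilized in 10 mM Trizma base, absorbance read at 515 nm. Growth calculated against time-zero and untreated control plates.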

[2] = test system: HCT-15; assay: Antiproliferative activity against human HCT-15 cells assessed as cell growth inhibition at 10 uM incubated for 48 hrs by SRB assay relative to control
[3] = test system: SNB-75; assay: Antiproliferative activity against human SNB-75 cells assessed as cell growth inhibition at 10 uM incubated for 48 hrs by SRB assay relative to control; procedure, shortened: as §1
[4] = test system: RXF 393; assay: Antiproliferative activity against human RXF 393 cells assessed as cell growth inhibition at 10 uM incubated for 48 hrs by SRB assay relative to control
Procedure, shortened: (§2)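 Cells plated in 96-well plates at […] cells/well and preincubated 24 h at 37 °C, 5% CO2. Time-zero plates were TCA-fixed. Compound was diluted in medium with 50 µg/mL gentamicin and cells exposed for 48 h. Adherent cells fixed with 10% final TCA; suspension cells with 16% final TCA. Plates stained with 0.4% SRB in 1% acetic acid, dye solubilized in 10 mM Trizma, absorbance read at 515 nm. Percent growth calculated against time-zero and control.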

[5] = test system: SK-MEL-2; assay: Antiproliferative activity against human SK-MEL-2 cells assessed as cell growth inhibition at 10 uM incubated for 48 hrs by SRB assay relative to control; procedure, shortened: as §2
[6] = test system: SNB-19; assay: Antiproliferative activity against human SNB-19 cells assessed as cell growth inhibition at 10 uM incubated for 48 hrs by SRB assay relative to control; procedure, shortened: as §1
[7] = test system: SW-620; assay: Antiproliferative activity against human SW620 cells assessed as cell growth inhibition at 10 uM incubated for 48 hrs by SRB assay relative to control; procedure, shortened: as §1
[8] = test system: KM12; assay: Antiproliferative activity against human KM12 cells assessed as cell growth inhibition at 10 uM incubated for 48 hrs by SRB assay relative to control; procedure, shortened: as §2
[9] = test system: EKVX; assay: Antiproliferative activity against human EKVX cells assessed as cell growth inhibition at 10 uM incubated for 48 hrs by SRB assay relative to control
[10] = test system: HL-60(TB); assay: Antiproliferative activity against human HL-60(TB) cells assessed as cell growth inhibition at 10 uM incubated for 48 hrs by SRB assay relative to control
Procedure, shortened: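 Cells were plated at […] cells/well and preincubated 24 h at 37°C, 5% CO2, with time-zero plates TCA-fixed. Compound was diluted from DMSO stock in medium with 50 µg/mL gentamicin, then exposed for 48 h. Settled suspension cells were fixed with 80% TCA (final 16%), stained with 0.4% SRB and solubilized in 10 mM Trizma, A515. Growth was taken relative to Tz and control.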

[11] = test system: HOP-92; assay: Antiproliferative activity against human HOP-92 cells assessed as cell growth inhibition at 10 uM incubated for 48 hrs by SRB assay relative to control; procedure, shortened: as §2
[12] = test system: A498; assay: Antiproliferative activity against human A498 cells assessed as cell growth inhibition at 10 uM incubated for 48 hrs by SRB assay relative to control; procedure, shortened: as §2
[13] = test system: HT-29; assay: Antiproliferative activity against human HT-29 cells assessed as cell growth inhibition at 10 uM incubated for 48 hrs by SRB assay relative to control; procedure, shortened: as §2
[14] = test system: BT-549; assay: Antiproliferative activity against human BT-549 cells assessed as cell growth inhibition at 10 uM incubated for 48 hrs by SRB assay relative to control
[15] = test system: SF-295; assay: Antiproliferative activity against human SF-295 cells assessed as cell growth inhibition at 10 uM incubated for 48 hrs by SRB assay relative to control; procedure, shortened: as §2
[16] = test system: M14; assay: Antiproliferative activity against human M14 cells assessed as cell growth inhibition at 10 uM incubated for 48 hrs by SRB assay relative to control; procedure, shortened: as §2
[17] = test system: RPMI-8226; assay: Antiproliferative activity against human RPMI-8226 cells assessed as cell growth inhibition at 10 uM incubated for 48 hrs by SRB assay relative to control
[18] = test system: OVCAR-5; assay: Antiproliferative activity against human OVCAR-5 cells assessed as cell growth inhibition at 10 uM incubated for 48 hrs by SRB assay relative to control; procedure, shortened: as §2
[19] = test system: DU-145; assay: Antiproliferative activity against human DU-145 cells assessed as cell growth inhibition at 10 uM incubated for 48 hrs by SRB assay relative to control
[20] = test system: ACHN; assay: Antiproliferative activity against human ACHN cells assessed as cell growth inhibition at 10 uM incubated for 48 hrs by SRB assay relative to control
[21] = test system: MOLT-4; assay: Antiproliferative activity against human MOLT-4 cells assessed as cell growth inhibition at 10 uM incubated for 48 hrs by SRB assay relative to control
[22] = test system: UACC-62; assay: Antiproliferative activity against human UACC-62 cells assessed as cell growth inhibition at 10 uM incubated for 48 hrs by SRB assay relative to control; procedure, shortened: as §1
[23] = test system: LOX IMVI; assay: Antiproliferative activity against human LOX IMVI cells assessed as cell growth inhibition at 10 uM incubated for 48 hrs by SRB assay relative to control
[24] = test system: CAKI-1; assay: Antiproliferative activity against human CAKI-1 cells assessed as cell growth inhibition at 10 uM incubated for 48 hrs by SRB assay relative to control
[25] = test system: K562; assay: Antiproliferative activity against human K562 cells assessed as cell growth inhibition at 10 uM incubated for 48 hrs by SRB assay relative to control
[26] = test system: UACC-257; assay: Antiproliferative activity against human UACC-257 cells assessed as cell growth inhibition at 10 uM incubated for 48 hrs by SRB assay relative to control; procedure, shortened: as §1
[27] = test system: SF-539; assay: Antiproliferative activity against human SF-539 cells assessed as cell growth inhibition at 10 uM incubated for 48 hrs by SRB assay relative to control; procedure, shortened: as §2
[28] = test system: COLO 205; assay: Antiproliferative activity against human COLO 205 cells assessed as cell growth inhibition at 10 uM incubated for 48 hrs by SRB assay relative to control
[29] = test system: Malme-3M; assay: Antiproliferative activity against human Malme-3M cells assessed as cell growth inhibition at 10 uM incubated for 48 hrs by SRB assay relative to control
[30] = test system: MDA-MB-435; assay: Antiproliferative activity against human MDA-MB-435 cells assessed as cell growth inhibition at 10 uM incubated for 48 hrs by SRB assay relative to control
[31] = test system: OVCAR-4; assay: Antiproliferative activity against human OVCAR-4 cells assessed as cell growth inhibition at 10 uM incubated for 48 hrs by SRB assay relative to control
[32] = test system: A549; assay: Antiproliferative activity against human A549 cells assessed as cell growth inhibition at 10 uM incubated for 48 hrs by SRB assay relative to control

Row | SMILES | inhibition of growth at 10 µM [1] [%] | inhibition of growth at 10 µM [2] [%] | inhibition of growth at 10 µM [3] [%] | inhibition of growth at 10 µM [4] [%] | inhibition of growth at 10 µM [5] [%] | inhibition of growth at 10 µM [6] [%] | inhibition of growth at 10 µM [7] [%] | inhibition of growth at 10 µM [8] [%] | inhibition of growth at 10 µM [9] [%] | inhibition of growth at 10 µM [10] [%] | inhibition of growth at 10 µM [11] [%] | inhibition of growth at 10 µM [12] [%] | inhibition of growth at 10 µM [13] [%] | inhibition of growth at 10 µM [14] [%] | inhibition of growth at 10 µM [15] [%] | inhibition of growth at 10 µM [16] [%] | inhibition of growth at 10 µM [17] [%] | inhibition of growth at 10 µM [18] [%] | inhibition of growth at 10 µM [19] [%] | inhibition of growth at 10 µM [20] [%] | other results
1 | Cc1nc2c(cnn2-c2ccccc2)c(=O)n1-c1ccc(N2C(=O)C=CC2=O)cc1 | < 15 | < 15 | < 15 | < 15 | < 15 | < 15 | < 15 | < 15 | < 15 | < 15 | < 15 | < 15 | < 15 | < 15 | < 15 | < 15 | < 15 | < 15 | < 15 | < 15 | inhibition of growth at 10 µM [21]: < 15%; inhibition of growth at 10 µM [22]: < 15%; inhibition of growth at 10 µM [23]: < 15%; inhibition of growth at 10 µM [24]: < 15%; inhibition of growth at 10 µM [25]: < 15%; inhibition of growth at 10 µM [26]: < 15%; inhibition of growth at 10 µM [27]: < 15%; inhibition of growth at 10 µM [28]: < 15%; inhibition of growth at 10 µM [29]: < 15%; inhibition of growth at 10 µM [30]: < 15%; inhibition of growth at 10 µM [31]: < 15%; inhibition of growth at 10 µM [32]: < 15%
2 | COc1ccc(/C=C/C(=O)c2ccc(-n3c(C)nc4c(cnn4-c4ccccc4)c3=O)cc2)cc1 | 25.9 | 46.5 | < 15 | 15.6 | 29.4 | 18.2 | 24.9 | 68.4 | 57.1 | 55.3 | < 15 | < 15 | 28.5 | 55 | 34.5 | 46.9 | > 100 | < 15 | 16.8 | 29 | inhibition of growth at 10 µM [21]: 55.3%; inhibition of growth at 10 µM [22]: 50%; inhibition of growth at 10 µM [23]: 56%; inhibition of growth at 10 µM [24]: 25%; inhibition of growth at 10 µM [25]: 87.6%; inhibition of growth at 10 µM [26]: 25.4%; inhibition of growth at 10 µM [27]: 22.4%; inhibition of growth at 10 µM [28]: < 15%; inhibition of growth at 10 µM [29]: 39.5%; inhibition of growth at 10 µM [30]: 88.8%; inhibition of growth at 10 µM [31]: 34.3%; inhibition of growth at 10 µM [32]: < 15%
3 | Cc1nc2c(cnn2-c2ccccc2)c(=O)n1-c1ccc(NC(=O)c2ccc([N+](=O)[O-])cc2)cc1 | < 15 | 28.6 | 32.9 | 26.4 | 29.3 | 25.4 | < 15 | 20.4 | 69.3 | 54 | < 15 | 19.6 | 21.6 | 48.8 | 56.3 | 24.6 | 47.7 | < 15 | 21 | 39.6 | inhibition of growth at 10 µM [21]: 63.4%; inhibition of growth at 10 µM [22]: 39.6%; inhibition of growth at 10 µM [23]: 34.1%; inhibition of growth at 10 µM [24]: 31.5%; inhibition of growth at 10 µM [25]: 68.8%; inhibition of growth at 10 µM [26]: 50.8%; inhibition of growth at 10 µM [27]: 18.7%; inhibition of growth at 10 µM [28]: 25.9%; inhibition of growth at 10 µM [29]: 34%; inhibition of growth at 10 µM [30]: 33.6%; inhibition of growth at 10 µM [31]: 48.2%; inhibition of growth at 10 µM [32]: 33%
4 | Cc1nc2c(cnn2-c2ccccc2)c(=O)n1-c1ccc(/N=C2\C(=O)Nc3ccccc32)cc1 | 39.6 | 15.7 | < 15 | 29 | < 15 | 36 | < 15 | < 15 | 52.1 | < 15 | 17.6 | < 15 | < 15 | 22.1 | 24.7 | 18.8 | 36.5 | < 15 | < 15 | 27.7 | inhibition of growth at 10 µM [21]: 34.1%; inhibition of growth at 10 µM [22]: 36.2%; inhibition of growth at 10 µM [23]: 18.3%; inhibition of growth at 10 µM [24]: 31.7%; inhibition of growth at 10 µM [25]: 34.4%; inhibition of growth at 10 µM [26]: 29.3%; inhibition of growth at 10 µM [27]: 20.9%; inhibition of growth at 10 µM [28]: < 15%; inhibition of growth at 10 µM [29]: 23.1%; inhibition of growth at 10 µM [30]: < 15%; inhibition of growth at 10 µM [31]: 43.9%; inhibition of growth at 10 µM [32]: < 15%
5 | Cc1nc2c(cnn2-c2ccccc2)c(=O)n1-c1ccc(NC(=O)c2ccc(Cl)cc2)cc1 | < 15 | 23.2 | 27.5 | < 15 | 26.1 | 16.3 | 17.3 | 19.2 | 68.5 | 48.1 | 37.8 | < 15 | 28 | 36 | 45.9 | 24.6 | 52.9 | < 15 | 17.8 | 32.6 | inhibition of growth at 10 µM [21]: 30.7%; inhibition of growth at 10 µM [22]: 32.2%; inhibition of growth at 10 µM [23]: 33.4%; inhibition of growth at 10 µM [24]: 29.7%; inhibition of growth at 10 µM [25]: 61.3%; inhibition of growth at 10 µM [26]: 53.9%; inhibition of growth at 10 µM [27]: < 15%; inhibition of growth at 10 µM [28]: 18.8%; inhibition of growth at 10 µM [29]: 33.3%; inhibition of growth at 10 µM [30]: 30.2%; inhibition of growth at 10 µM [31]: 53.9%; inhibition of growth at 10 µM [32]: 26.1%
